According to ChEMBL document CHEMBL1123118, “Substrate probes for the mechanism of aromatic hydroxylation catalyzed by cytochrome P-450: selectively deuterated analogues of warfarin” (J Med Chem, 1985):

Assays:
Rattus norvegicus [1] = organism: Rattus norvegicus; assay: Compound incubated with microsomal preparations from beta-naphthoflavone-treated male rats with the substrate rac 7-D and the amount of deuterium retained was reported after reincubation followed by normal workup; assay type: ADME
Rattus norvegicus [2] = organism: Rattus norvegicus; assay: Amount of deuterium retained was reported after normal workup in beta-naphthoflavone-treated male rats with the substrate rac 7-D; assay type: ADME, organism-based
How it was run: (§1)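 Liver microsomes from male Sprague-Dawley rats (140–160 g), untreated or pretreated with phenobarbital or β-naphthoflavone; protein set to 10 mg/mL. The 1-mL mix held substrate, an NADP+/glucose 6-phosphate/MgCl2 cofactor solution, glucose-6-phosphate dehydrogenase and microsomes in 0.05 M phosphate pH 7.4. It ran 10 min at 37 °C, in duplicate. Hydroxywarfarins were measured by capillary GC-MS, and % deuterium retention was calculated as product over substrate incorporation.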

Rattus norvegicus [3] = organism: Rattus norvegicus; assay: Amount of deuterium retained was reported after reincubation followed by normal workup in phenobarbital treated male rats; assay type: ADME, organism-based
Rattus norvegicus [4] = organism: Rattus norvegicus; assay: Amount of deuterium retained was reported after reincubation followed by normal workup in phenobarbital treated male rats with rac 8-D; assay type: ADME, organism-based
Rattus norvegicus [5] = organism: Rattus norvegicus; assay: Compound incubated with microsomal preparations from phenobarbital treated male rats with the substrate rac 8-D and the amount of deuterium retained was reported after normal workup; assay type: ADME; how it was run: as §1
Rattus norvegicus [6] = organism: Rattus norvegicus; assay: Amount of deuterium retained was reported after normal workup in rats; assay type: ADME, organism-based; how it was run: as §1

| Deuterium retention (Rattus norvegicus [1]) [%] | Deuterium retention (Rattus norvegicus [2]) [%] | Deuterium retention (Rattus norvegicus [3]) [%] | Deuterium retention (Rattus norvegicus [4]) [%] | Deuterium retention (Rattus norvegicus [5]) [%] | Deuterium retention (Rattus norvegicus [6]) [%] | SMILES |
| --- | --- | --- | --- | --- | --- | --- |
| 50 | 52 | 76 | 83 | 84 | 76 | CC(=O)CC(c1ccccc1)c1c(O)oc2cc(O)ccc2c1=O (centres undefined) |
| 84 | 84 | 65 | 89 | 90 | 66 | CC(=O)CC(c1ccccc1)c1c(O)oc2ccc(O)cc2c1=O (centres undefined) |
| 83 | 86 | 85 | 91 | 92 | 84 | CC(=O)CC(c1ccc(O)cc1)c1c(O)oc2ccccc2c1=O (centres undefined) |
| 76 | 76 | 83 | 58 | 58 | 82 | CC(=O)CC(c1ccccc1)c1c(O)oc2c(O)cccc2c1=O (centres undefined) |
